Experimental data as given in publication PMC4496304 (Environmental science & technology, 2015).
Entries after “also recorded” stand apart in the source; their conditions may differ. Where a name gives a salt, the structure may show the parent alone. Read-outs that look alike come from different tables or passages of the source. Marks after values point to notes of the source that are not given here.

Legend:
[1] = PCB 11 and its metabolites, rat, cited from earlier work
human transthyretin = conditions: cited from earlier work
[2] = assay type: in vivo, male Sprague-Dawley rats
Procedure, shortened: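 Single tail-vein injection in male rats (247 ± 8 g, 7-day acclimatization): 2 mM dosing solution in 5% (v/v) DMSO/sterile saline, 575 μg/kg; vehicle-injected controls. Killed by CO2 and cervical dislocation ~3 min, 1 h or 24 h post-dose (n = 6). Feces and intestinal contents came from rats held 24 h in metabolism cages. Tissues homogenized in 4 volumes water (liver: 20% acetonitrile). Analysis by negative-ion LC-ESI-MS/MS with internal standard.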

[3] = Stability of 4-PCB 11 sulfate in rat urine; assay type: in vitro ADME; conditions: 24 hours at 25 °C (experiments not shown)
[4] = 3min, iv 575 μg/kg, assuming total dose 142 μg
[5] = 24 hours, iv 575 μg/kg, assuming total dose 142 μg
[6] = 1 hour, iv 575 μg/kg, assuming total dose 142 μg

Clc1cccc(-c2cccc(Cl)c2)c1 [PCB 11, 3,3′-dichlorobiphenyl]
t1/2 clearance from liver ([1]; liver): 2.1 h
t1/2 clearance from lungs ([1]; lungs): 1.9 h
t1/2 clearance from serum ([1]; serum): 1.8 h

O=S(=O)(O)Oc1ccc(-c2cccc(Cl)c2)cc1Cl [4-PCB 11 sulfate, 3,3′-dichloro-4′-sulfooxy-biphenyl]
Affinity for transthyretin (T4 binding sites) (human transthyretin): affinity comparable to the physiological ligand, thyroxine; also recorded: among the most potent ligands
Fraction of 4-PCB 11 sulfate not recoverable ([2]; 1 hour, all samples examined): about two thirds
4-PCB 11 sulfate concentrations in tissues and fluids examined ([2]; after 24 hours of exposure): below the LOD
Observable 4-PCB 11 sulfate levels as fraction of the initial dose ([2]; after one hour): about one third
4-PCB 11 sulfate in bile ([2]; bile collected during 1 hour after injection, bile duct-cannulated rats, iv): 34 ± 3.9 µg
Fluid or Tissue (ml or g): brain, exposed animals ([2]; brain weight, exposed rats): 1.69 ± 0.07 ml or g
% of total dose in brain [2, 4]: 0.6 ± 0.2%
4-PCB 11 sulfate in brain ([2]; 3min, iv 575 μg/kg, rat): 0.8 ± 0.3 µg
4-PCB 11 sulfate in brain ([2]; 1 hour, iv 575 μg/kg, rat, detectable only in three samples): 0.9 ± 0.9 ^c μg
% of total dose in brain [2, 5]: 0%
4-PCB 11 sulfate in brain ([2]; 24 hours, iv 575 μg/kg, rat): < LOD
% of total dose in feces ([2]; feces, 24 hours, iv 575 μg/kg, assuming total dose 142 μg): 0%
4-PCB 11 sulfate in feces ([2]; feces, 24 hours, iv 575 μg/kg, rat): did not contain detectable levels; also recorded: undetectable; also recorded: < LOD
% of total dose in intestinal contents ([2]; intestinal contents, 24 hours, iv 575 μg/kg, assuming total dose 142 μg): 0%
4-PCB 11 sulfate in intestinal contents ([2]; intestinal contents, 24 hours, iv 575 μg/kg, rat): did not contain detectable levels; also recorded: undetectable; also recorded: < LOD
Fluid or Tissue (ml or g): kidneys, exposed animals ([2]; kidneys weight, exposed rats): 1.86 ± 0.16 ml or g
% of total dose in kidneys [2, 4]: 8.7 ± 2.4%
4-PCB 11 sulfate in kidneys ([2]; 3min, iv 575 μg/kg, rat): 12 ± 3.4 µg
% of total dose in kidneys [2, 6]: 1.1 ± 0.5%
4-PCB 11 sulfate in kidneys ([2]; 1 hour, iv 575 μg/kg, rat): 1.6 ± 0.7 µg
% of total dose in kidneys [2, 5]: 0%
Fluid or Tissue (ml or g): liver, exposed animals ([2]; liver weight, exposed rats): 10.6 ± 0.94 ml or g
% of total dose in liver [2, 4]: 47 ± 15%
4-PCB 11 sulfate in liver ([2]; 3min, iv 575 μg/kg, rat): 67 ± 21 µg
% of total dose in liver [2, 6]: 2 ± 1%
4-PCB 11 sulfate in liver ([2]; 1 hour, iv 575 μg/kg, rat): 2.9 ± 1.4 µg
% of total dose in liver [2, 5]: 0%
4-PCB 11 sulfate in liver ([2]; 24 hours, iv 575 μg/kg, rat): < LOD
Fluid or Tissue (ml or g): lungs, exposed animals ([2]; lungs weight, exposed rats): 1.3 ± 0.18 ml or g
% of total dose in lungs [2, 4]: 3.9 ± 1%
4-PCB 11 sulfate in lungs ([2]; 3min, iv 575 μg/kg, rat): 5.6 ± 1.4 µg
% of total dose in lungs [2, 6]: 0.4 ± 0.4%
4-PCB 11 sulfate in lungs ([2]; 1 hour, iv 575 μg/kg, rat): 0.6 ± 0.6 µg
% of total dose in lungs [2, 5]: 0%
4-PCB 11 sulfate in lungs ([2]; 24 hours, iv 575 μg/kg, rat): < LOD
Blood brain barrier crossing (detection in brain tissue) ([2]; rat, iv): ability to cross the blood brain barrier
Organ weights, exposed versus control animals ([2]; rat, iv 575 μg/kg): no significant differences
% of total dose in serum ([2]; 3min, iv 575 μg/kg, assuming total dose 142 μg per animal): 35 ± 8.5%
4-PCB 11 sulfate in serum ([2]; 3min post-injection, iv 575 μg/kg, rat): 50 ± 12 µg
% of total dose in serum [2, 6]: 2.1 ± 1.2%
4-PCB 11 sulfate in serum ([2]; 1 hour, iv 575 μg/kg, rat): 3.0 ± 1.6 µg
% of total dose in serum [2, 5]: 0%
4-PCB 11 sulfate in serum ([2]; 24 hours, iv 575 μg/kg, rat): < LOD
% of total dose in urine ([2]; urine, 24 hours collection, iv 575 μg/kg, assuming total dose 142 μg): 3.7 ± 1.8%
4-PCB 11 sulfate in urine ([2]; urine, 24 hours collection, iv 575 μg/kg, rat): 5.3 ± 2.5 µg
Stability in rat urine [3]: stable
